The values that follow come from ChEMBL document CHEMBL5230166, “Novel quinoline-piperazine hybrids: the design, synthesis and evaluation of antibacterial and antituberculosis properties” (RSC Med Chem, 2023).

Values after ≈ are worked out from the molar mass of the structure shown. Bounds are passed on as bounds.

Type in all cases: functional
For one test, the system named is Enterococcus faecalis. As to the kind of experiment: Antibacterial activity against vancomycin resistant Enterococcus faecalis ATCC 700802 assessed as inhibition of bacterial growth incubated for 22 to 24 hrs. As to conditions: time 22-24 hrs. The method, boiled down:
(§1)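 Broth microdilution MIC. Strains were subcultured on Soybean Casein Digest Agar, and inocula were taken from mid-log culture, adjusted to McFarland (~10⁸ CFU/mL), then diluted to ~10⁵ CFU/mL. Serial dilutions ran from 64 to 0.03 µg/mL. Plates were incubated 22–24 h at 37 °C, in triplicate. MIC was the lowest concentration with no visible growth.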

In a further test the test system is Klebsiella pneumoniae. Description: Antibacterial activity against clinical isolate Klebsiella pneumoniae AB 356 assessed as inhibition of bacterial growth incubated for 22 to 24 hrs. Conditions: time 22-24 hrs.
The subject of a further test is Enterococcus faecium. As to the kind of experiment: Antibacterial activity against Enterococcus faecium ATCC 49624 assessed as inhibition of bacterial growth incubated for 22 to 24 hrs. Conditions: time 22-24 hrs. In a few lines:
(§2)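 Broth MIC referenced to an earlier protocol. Inocula come from mid-log cultures sub-cultured on soybean casein digest agar, adjusted to McFarland (~10⁸ CFU/mL), then diluted to ~10⁵ CFU/mL. Compounds and controls are serially diluted from 64 to 0.03 µg/mL. Tested in triplicate, read after 22–24 h at 37 °C. MIC is the lowest concentration with no visible growth.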

The next test deals with Pseudomonas aeruginosa. Description: Antibacterial activity against clinical isolate Pseudomonas aeruginosa AB 645 assessed as inhibition of bacterial growth incubated for 22 to 24 hrs. As to conditions: time 22-24 hrs.
In the next test the test system is Acinetobacter baumannii. As to the kind of experiment: Antibacterial activity against clinical isolate Acinetobacter baumannii BAA 747 assessed as inhibition of bacterial growth incubated for 22 to 24 hrs. Conditions: time 22-24 hrs.
Test [1] relates to Staphylococcus aureus. As to the kind of experiment: Antibacterial activity against methicillin resistant Staphylococcus aureus ATCC 33591 assessed as inhibition of bacterial growth incubated for 22 to 24 hrs. Conditions: time 22-24 hrs. The method, boiled down: as §1
The test system of test [2] is Mycolicibacterium smegmatis. Description: Antibacterial activity against Mycobacterium smegmatis ATCC 607 assessed as inhibition of bacterial growth incubated for 2 days by CLSI protocol based broth microdilution method. As to conditions: ATCC 607, 48 h, time 2 day. In a few lines: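 CLSI broth microdilution in Middlebrook 7H9 with 10% ADC. Compounds are dissolved in DMSO at 4.0 mg/mL (stock) and serially diluted from 64 to 0.015 µg/mL. Inoculum is ~10⁵ CFU/mL, checked by plating on 7H11 agar. Rifampin and levofloxacin are positive controls; drug-free broth with DMSO is the negative control. Growth inhibition is read after 2 days at 37 °C as MIC.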
On the technique in general: Dilution methods test growth across graded concentrations, often in twofold steps.

The next test relates to Moraxella catarrhalis. As to the kind of experiment: Antibacterial activity against Moraxella catarrhalis ATCC 25238 assessed as inhibition of bacterial growth incubated for 22 to 24 hrs. As to conditions: time 22-24 hrs. In a few lines: as §2
Test [3] relates to Staphylococcus epidermidis. As to the kind of experiment: Antibacterial activity against clinical isolate methicillin resistant Staphylococcus epidermidis AB 735 assessed as inhibition of bacterial growth incubated for 22 to 24 hrs. As to conditions: time 22-24 hrs.
Another test has as its system Escherichia coli. As to the kind of experiment: Antibacterial activity against clinical isolate Escherichia coli AB 117 assessed as inhibition of bacterial growth incubated for 22 to 24 hrs. As to conditions: time 22-24 hrs.
Test [4] concerns Staphylococcus aureus. As to the kind of experiment: Antibacterial activity against methicillin sensitive Staphylococcus aureus ATCC 29213 assessed as inhibition of bacterial growth incubated for 22 to 24 hrs. As to conditions: time 22-24 hrs. In a few lines: as §2
Test [5] has as its system Mycobacterium tuberculosis. Description: Antibacterial activity against Mycobacterium tuberculosis H37Rv ATCC 25618 assessed as inhibition of bacterial growth incubated for 2 days by CLSI protocol based broth microdilution method. As to conditions: H37Rv ATCC 25618, 48 h, time 2 day.

In the case of `COc1cc(CN2CCN(C(=O)c3cccc(Cl)c3)CC2)nc2ccc(F)cc12`, the MIC with Enterococcus faecalis, in the test with Klebsiella pneumoniae, in the test on Enterococcus faecium, in the test on Pseudomonas aeruginosa, in the test with Acinetobacter baumannii and with Staphylococcus aureus [1] was more than 64 µg/mL each time. The MIC (in general, the least concentration at which growth counts as inhibited) in [2] is more than 64 µg/mL; in the test with Moraxella catarrhalis, 64 µg/mL (≈ 155 µM); in test [3], more than 64 µg/mL; in the test with Escherichia coli, more than 64 µg/mL; with Staphylococcus aureus [4], more than 64 µg/mL; in test [5], more than 64 µg/mL.
Regarding `COc1cc(CN2CCN(C(=O)c3cccc(F)c3)CC2)nc2ccc(F)cc12`, the MIC in the test on Enterococcus faecalis, in the test on Klebsiella pneumoniae, in the test on Enterococcus faecium, in the test on Pseudomonas aeruginosa, with Acinetobacter baumannii and in the test with Staphylococcus aureus [1] was more than 64 µg/mL each time. The MIC (in test [2]; in the test with Moraxella catarrhalis; in test [3]; in the test with Escherichia coli; in the test on Staphylococcus aureus [4]; in [5]) was more than 64 µg/mL throughout.
As for `COc1cc(CN2CCN(S(=O)(=O)c3ccc(Cl)cc3Cl)CC2)nc2ccc(F)cc12`, the MIC in the test with Enterococcus faecalis, in the test on Klebsiella pneumoniae, with Enterococcus faecium, with Pseudomonas aeruginosa, in the test on Acinetobacter baumannii and in the test on Staphylococcus aureus [1] was more than 64 µg/mL throughout. The MIC (in test [2]; in the test with Moraxella catarrhalis; in test [3]; in the test on Escherichia coli; with Staphylococcus aureus [4]; in [5]) was more than 64 µg/mL throughout.
Turning to `COc1ccc(C(=O)N2CCN(Cc3cc(OC)c4cc(F)ccc4n3)CC2)cc1`, the MIC with Enterococcus faecalis, in the test on Klebsiella pneumoniae, in the test with Enterococcus faecium, with Pseudomonas aeruginosa, with Acinetobacter baumannii and in the test with Staphylococcus aureus [1] was more than 64 µg/mL each time. Also, the MIC (in test [2]; with Moraxella catarrhalis; in test [3]; in the test on Escherichia coli; in the test on Staphylococcus aureus [4]; in test [5]) was more than 64 µg/mL in each case.
For `COc1cc(CN2CCN(S(=O)(=O)c3ccc(C)cc3)CC2)nc2ccc(F)cc12`, the MIC with Enterococcus faecalis, with Klebsiella pneumoniae, in the test on Enterococcus faecium, in the test with Pseudomonas aeruginosa, with Acinetobacter baumannii and in the test with Staphylococcus aureus [1] was more than 64 µg/mL each time. Further, the MIC in test [2] is more than 64 µg/mL; with Moraxella catarrhalis, 16 µg/mL (≈ 37.3 µM); in test [3] it was 32 µg/mL (≈ 74.5 µM); with Escherichia coli, more than 64 µg/mL; in the test on Staphylococcus aureus [4], 64 µg/mL (≈ 149 µM); in test [5], more than 64 µg/mL.
`COc1cc(CN2CCN(C(=O)c3ccccc3F)CC2)nc2ccc(F)cc12`: the MIC with Enterococcus faecalis, with Klebsiella pneumoniae, in the test on Enterococcus faecium, in the test on Pseudomonas aeruginosa, in the test on Acinetobacter baumannii and in the test on Staphylococcus aureus [1] was more than 64 µg/mL throughout. Besides, the MIC (in [2]; in the test with Moraxella catarrhalis; in test [3]; with Escherichia coli; in the test on Staphylococcus aureus [4]; in test [5]) was more than 64 µg/mL each time.
Regarding `COc1cccc(C(=O)N2CCN(Cc3cc(OC)c4cc(OC)ccc4n3)CC2)c1`, the MIC in the test with Enterococcus faecalis, with Klebsiella pneumoniae, in the test with Enterococcus faecium, in the test on Pseudomonas aeruginosa, in the test on Acinetobacter baumannii and in the test with Staphylococcus aureus [1] was more than 64 µg/mL each time. The MIC (in [2]; in the test on Moraxella catarrhalis; in test [3]; in the test with Escherichia coli; with Staphylococcus aureus [4]; in [5]) was more than 64 µg/mL throughout.
As for `COc1ccc2nc(CN3CCN(C(=O)c4ccccc4OC)CC3)cc(OC)c2c1`, the MIC in the test on Enterococcus faecalis, with Klebsiella pneumoniae, in the test on Enterococcus faecium, in the test on Pseudomonas aeruginosa, in the test with Acinetobacter baumannii and in the test on Staphylococcus aureus [1] was more than 64 µg/mL in each case. The MIC (in test [2]; in the test with Moraxella catarrhalis; in test [3]; in the test with Escherichia coli; with Staphylococcus aureus [4]; in test [5]) was more than 64 µg/mL in each case.
On to `COc1ccc2nc(CN3CCN(C(=O)C4CCC4)CC3)cc(OC)c2c1`, for which the MIC in the test on Enterococcus faecalis, in the test on Klebsiella pneumoniae, in the test on Enterococcus faecium, in the test with Pseudomonas aeruginosa, in the test with Acinetobacter baumannii and in the test on Staphylococcus aureus [1] was more than 64 µg/mL in each case. Further, the MIC in test [2] is more than 64 µg/mL; with Moraxella catarrhalis, 2 µg/mL (≈ 5.41 µM); in [3] it was more than 64 µg/mL; in the test on Escherichia coli it was more than 64 µg/mL; in the test with Staphylococcus aureus [4], more than 64 µg/mL; in test [5], more than 64 µg/mL.
Turning to `COc1ccc(S(=O)(=O)N2CCN(Cc3cc(OC)c4cc(F)ccc4n3)CC2)cc1`, the MIC in the test on Enterococcus faecalis, with Klebsiella pneumoniae, in the test with Enterococcus faecium, in the test on Pseudomonas aeruginosa, in the test on Acinetobacter baumannii and with Staphylococcus aureus [1] was more than 64 µg/mL throughout. The MIC (in [2]; with Moraxella catarrhalis; in test [3]; with Escherichia coli; with Staphylococcus aureus [4]; in test [5]) was more than 64 µg/mL each time.
Turning to `COc1cc(CN2CCN(S(=O)(=O)c3ccc(NC(C)=O)cc3)CC2)nc2ccc(F)cc12`, the MIC with Enterococcus faecalis, with Klebsiella pneumoniae, in the test on Enterococcus faecium, in the test on Pseudomonas aeruginosa, in the test on Acinetobacter baumannii and with Staphylococcus aureus [1] was more than 64 µg/mL in each case. Further, the minimal inhibitory concentration (MIC) in test [2] was more than 64 µg/mL; in the test with Moraxella catarrhalis it was 32 µg/mL (≈ 67.7 µM); in test [3] it was 64 µg/mL (≈ 135 µM); in the test on Escherichia coli, more than 64 µg/mL; with Staphylococcus aureus [4], more than 64 µg/mL; in [5] it was more than 64 µg/mL.
Take `COc1cc(CN2CCN(C(=O)c3ccccc3C)CC2)nc2ccc(F)cc12`: the MIC with Enterococcus faecalis, in the test with Klebsiella pneumoniae, in the test with Enterococcus faecium, in the test on Pseudomonas aeruginosa, with Acinetobacter baumannii and in the test with Staphylococcus aureus [1] was more than 64 µg/mL in each case. The MIC (in test [2]; with Moraxella catarrhalis; in [3]; in the test with Escherichia coli; with Staphylococcus aureus [4]; in test [5]) was more than 64 µg/mL throughout.
